Screening results from PubChem.
MBD2 inh – inhibitors of MBD2 binding to methylated DNA, primary screen, biochemical, TR-FRET, DNA-binding domain, human; inhibition, % at 4.4 µM; hit rate 0.31% among 370,000; MBD2 binding to methylated oligonucleotide; in the data active = inhibition above about 13%
CSN deneddyl inh – inhibitors of CSN-mediated cullin deneddylation, primary screen, biochemical, fluorescence polarization, uHTS; hit rate 0.38% among 360,000; inhibition, % at 12.5 µM; Purified CSN, SCF-Nedd8-OG deneddylation; AID 651999, 2013;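 active = pattern-corrected inhibition above about 35%, with an unprinted fluorescence ratio check between 0.5 and 1.5, limit read from the data, passing the limit was not always enough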;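 also: 0% = enzyme with substrate and 100% = substrate without enzyme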
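assay system = purified human Csn5 enzyme expressed in HEK293T cells | amount = 0.24 nM enzyme | buffer or medium = Tris/NaCl/DTT buffer, pH 7.5 | reagent = 10 nM SCFSkp2-Nedd8OG | compound = one concentration, 12.5 µM, 0.25% DMSO | times = 90 min reaction at room temperature | signal = FP | read-out basis = % inhibition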
rCAG RNA binder – binders of r(CAG) RNA repeats, primary screen, biochemical, fluorescence; inhibition, % at 3 µM; r(CAG) RNA repeat, TO-PRO-1 dye displacement fluorescence; hit rate 1.3% among 370,000;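 active = inhibition above the plate cutoff, the mean of all test compounds on that plate plus 3 SD, cut at about 35% in these data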;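 also: 0% = DMSO alone and 100% = 100 µM mitoxantrone as full dye displacement; higher means more dye released from RNA so lower well fluorescence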
UHRF1 MBD2 ctr – UHRF1 methylated DNA binding inhibitors, primary screen, counter-screen for MBD2 inhibitor project, biochemical, TR-FRET, human UHRF1, single concentration; E3 ubiquitin-protein ligase UHRF1 (Homo sapiens), Q96T88; UHRF1 binding to methylated oligo; inhibition, % at 4.4 µM; hit rate 0.75% among 370,000; in the data active = inhibition above about 21%;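 also: UHRF1 SRA domain binding a hemimethylated CpG hairpin DNA probe; 0% = median of test compound wells and 100% = reference inhibitor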
ATG4B inh – ATG4B protease inhibitors, primary screen, biochemical, fluorescence, uHTS. Cysteine protease ATG4B (Homo sapiens), Q9Y4P1. hit rate 0.51% among 340,000. inhibition, % at 8.33 µM. ATG4B cleavage of LC3-PLA2, NBD-HPC fluorescence, 1 h; in the data active = inhibition above about 40%
Target sequence (Q9Y4P1 whole entry, looked up): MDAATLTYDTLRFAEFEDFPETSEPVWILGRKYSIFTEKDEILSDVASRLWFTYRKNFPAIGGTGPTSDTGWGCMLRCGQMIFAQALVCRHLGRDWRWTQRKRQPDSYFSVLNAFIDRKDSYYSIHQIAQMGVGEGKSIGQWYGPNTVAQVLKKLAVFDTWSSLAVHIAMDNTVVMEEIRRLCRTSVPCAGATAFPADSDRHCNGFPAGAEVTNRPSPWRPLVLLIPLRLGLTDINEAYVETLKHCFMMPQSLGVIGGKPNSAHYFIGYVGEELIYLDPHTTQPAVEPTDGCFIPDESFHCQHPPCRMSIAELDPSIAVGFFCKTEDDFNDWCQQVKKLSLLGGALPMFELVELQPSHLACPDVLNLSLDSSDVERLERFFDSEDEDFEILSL
LEDGF integ inh – blockers of LEDGF/p75-dependent integrase strand transfer – biochemical, TR-FRET, high throughput, primary screen; hit rate 0.64% among 370,000; TR-FRET IN-LEDGF/p75 DNA integration, Eu/Cy5; inhibition, % at 3.7 µM; HIV-1 integrase (with human LEDGF/p75);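 active = inhibition above the screen-wide mean plus 3 SD, cut at about 13% in these data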;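 also: signal is the Cy5 over europium emission ratio at 671 and 618 nm; 0% = plate median of compound wells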
* marks the source's active call; other numbers are inactive results; . = no result given. Shown are actives, neighbours in structure and some others; about 3.1% of the full set was active somewhere.

SMILES | MBD2 inh | CSN deneddyl inh | rCAG RNA binder | UHRF1 MBD2 ctr | ATG4B inh | LEDGF integ inh
COc1ccc(C23CC4CC(CC(C4)C2)C3)cc1C(=O)NCCN(C)C | 0 | 3 | -1 | 0 | -4 | 0
CN(C)c1oc(-c2ccc(Cl)cc2)nc1S(=O)(=O)c1ccccc1 | 10 | -3 | -1 | 25* | -4 | 1
COc1ccc(NC(=O)/C(=C\c2ccncc2)NC(=O)c2ccccc2)cc1 | -4 | 50* | -3 | 1 | -13 | 7
C=CCNC(=O)/C(C#N)=C/c1c(N2CCCCCC2)nc2ccccn2c1=O | -8 | 57* | -11 | -5 | -5 | 2
COc1ccc2c(CN3CCN(c4ccccc4F)CC3)cc(=O)oc2c1 | -3 | 100* | 6 | -3 | . | 1
CCOC(=O)[C@@]12CCCC3=C1N(CCC3)C(=O)[C@H]2CC(=O)NCC1CCCCC1 | 5 | . | 1 | 1 | . | -2
N#CCC[C@H]1CC[C@]2(CCCN(Cc3cccc4ccccc34)C2)O1 | -2 | . | 1 | -2 | . | -1
COc1ccc(Cl)cc1NC(=O)CSc1nnc(Cc2ccc(C)cc2)c(=O)[nH]1 | 6 | -4 | 75* | -5 | 4 | -3
COC(=O)C1=C(C)N(Cc2ccc(C(F)(F)F)cc2)C(=NCC2CC2)NC1c1cccc(Cl)c1 (stereo unspecified) | 3 | . | 8 | 0 | . | 3
Cc1ccc(NS(=O)(=O)c2ccc3c(c2)NC(=O)CCS3)c(Br)c1 | 1 | 3 | 8 | 29* | 5 | -1
O=C(NC1CCCCN(Cc2ccc(OC(F)(F)F)cc2)C1=O)c1cccc(F)c1 (stereo unspecified) | -1 | . | 1 | -2 | . | -2
O=C(NCCN1CCCCC1)Nc1ccc(F)cc1F | -4 | -1 | 2 | 23* | -4 | -5
Cc1cc(C)c2c(c1)NC(C(=O)O)C1CC=CC21 (stereo unspecified) | 16* | 28 | 58* | 39* | 23 | 31*
Cc1onc(-c2c(F)cccc2Cl)c1C(=O)c1ccc(F)cc1 | -4 | -4 | -6 | 73* | -3 | 1
Cc1ccccc1N1CCN(S(=O)(=O)c2ccc3c(c2)oc(=O)n3C)CC1 | -6 | . | 5 | -3 | . | 4
CC(C)Oc1ccc(CCC(=O)N/N=C/c2ccc3c(c2)OCO3)cc1 | 2 | -2 | -4 | -1 | 5 | -3
c1ccc(Cn2c(SCc3nc4ccccc4s3)nnc2-c2ccco2)cc1 | -5 | 45* | -8 | -1 | 25 | -1
Cc1cccc(N=C2NC(=O)/C(=C/c3cccn3C)S2)c1 | -1 | 3 | 4 | -1 | 12 | -3
CSCCC1NC(=O)N(CC(=O)Nc2c(Cl)cc(Cl)cc2Cl)C1=O (stereo unspecified) | 0 | 1 | -2 | 3 | 9 | 0
COC(=O)[C@]1(C)CN(C(=O)OC(C)(C)C)C2=C1C(=O)C[C@@](C)(C(=O)OC(C)(C)C)C2 | -3 | . | -1 | 1 | . | -4
CCN(CC)C(=O)[C@H]1C[C@H](CC(=O)NCCc2ccccn2)C(=O)N2CCc3c([nH]c4cc(CCC(=O)N(C)C)ccc34)[C@]12C | 7 | 0 | -2 | 21* | -6 | 8
O=C1c2cc(CO)cc(O)c2C(=O)c2c(O[C@@H]3OC(CO)[C@@H](O)[C@@H](O)[C@@H]3O)cccc21 (stereo partly specified) | -7 | -2 | 0 | -4 | -31 | 3
Cc1cccc(C(=O)NCC(=O)NC(C)CCc2ccccc2)c1 (stereo unspecified) | 11 | 2 | -1 | 22* | -5 | 1
COC(=O)[C@@]1(Sc2ccc(C)cc2)CC(=O)N[C@@H]1c1ccc(C(F)(F)F)cc1 | 8 | 9 | -1 | 23* | . | -2
Cc1cccc(Cc2cnc(N3C(=N)SC(C)C3=O)s2)c1 (stereo unspecified) | -2 | 3 | 16 | -3 | 4 | 8
Cc1ccc(/C(CSc2nccn2-c2ncc(C(F)(F)F)cc2Cl)=N\O)cc1 | -5 | 1 | 1 | 3 | 2 | 4
